Measurements from different studies.
Protocols differ between the studies behind these lines.
Target: Serine/threonine-protein kinase Nek1 (NEK1, Homo sapiens, UniProt Q96PY6)
One construct used (Q96PY6 1-1258): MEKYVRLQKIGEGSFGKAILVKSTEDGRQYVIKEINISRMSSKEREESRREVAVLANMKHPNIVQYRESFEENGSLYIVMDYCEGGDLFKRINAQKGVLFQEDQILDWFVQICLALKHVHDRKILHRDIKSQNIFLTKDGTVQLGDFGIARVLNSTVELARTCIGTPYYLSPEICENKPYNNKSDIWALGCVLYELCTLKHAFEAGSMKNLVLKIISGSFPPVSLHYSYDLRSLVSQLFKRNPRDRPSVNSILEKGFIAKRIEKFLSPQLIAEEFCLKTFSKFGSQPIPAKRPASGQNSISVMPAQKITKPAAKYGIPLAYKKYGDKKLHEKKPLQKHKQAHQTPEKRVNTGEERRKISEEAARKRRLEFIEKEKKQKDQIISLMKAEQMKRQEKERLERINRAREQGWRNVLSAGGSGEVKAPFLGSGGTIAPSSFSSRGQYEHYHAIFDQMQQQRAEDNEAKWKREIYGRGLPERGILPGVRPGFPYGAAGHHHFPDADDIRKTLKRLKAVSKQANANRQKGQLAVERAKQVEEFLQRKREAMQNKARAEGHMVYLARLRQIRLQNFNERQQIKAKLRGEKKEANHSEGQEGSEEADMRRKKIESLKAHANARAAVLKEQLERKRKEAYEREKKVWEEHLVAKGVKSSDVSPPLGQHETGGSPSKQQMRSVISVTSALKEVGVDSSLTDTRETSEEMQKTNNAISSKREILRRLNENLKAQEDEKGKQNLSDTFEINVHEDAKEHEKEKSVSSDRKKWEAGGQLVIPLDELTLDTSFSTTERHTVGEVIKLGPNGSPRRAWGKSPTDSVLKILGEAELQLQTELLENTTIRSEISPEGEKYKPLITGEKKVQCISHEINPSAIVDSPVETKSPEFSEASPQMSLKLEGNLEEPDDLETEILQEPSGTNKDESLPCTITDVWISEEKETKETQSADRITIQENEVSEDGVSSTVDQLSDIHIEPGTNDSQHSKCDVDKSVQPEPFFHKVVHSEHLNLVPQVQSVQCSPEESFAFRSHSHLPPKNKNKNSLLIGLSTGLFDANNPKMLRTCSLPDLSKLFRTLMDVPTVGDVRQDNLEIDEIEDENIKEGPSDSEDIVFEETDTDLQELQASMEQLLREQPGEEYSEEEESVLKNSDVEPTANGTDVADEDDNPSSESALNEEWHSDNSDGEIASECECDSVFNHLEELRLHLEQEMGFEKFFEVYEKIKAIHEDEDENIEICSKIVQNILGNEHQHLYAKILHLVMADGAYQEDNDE

| SMILES | assay | setting | endpoint | result |
| --- | --- | --- | --- | --- |
| CO[C@@H]1[C@H](N(C)C(=O)c2ccccc2)C[C@H]2O[C@]1(C)n1c3ccccc3c3c4c(c5c6ccccc6n2c5c31)C(=O)NC4 | enzyme activity, inhibitor | 1 µM | inhibition | 0% |
| C1=C/COCc2cc(ccc2OCCN2CCCC2)Nc2nccc(n2)-c2cccc(c2)COC/1 | binding | 0.1 µM | remaining binding | 98% |
| COc1ccc2[nH]c3c4[nH]c5ccc(OC)cc5c4c4c(c3c2c1)C(=O)NC4=O | binding | 1 µM | remaining binding | 100% |
| CCCCC(=O)Nc1ccc(-c2ccc3ncn(CCC)c(=O)c3c2)cn1 | binding, competition with immobilised ligand | 0.5 µM | remaining binding | 95% |
| C[C@H]1CC[C@H](n2c3cnccc3c3cnc(Nc4ccc5c(n4)CCN(C(=O)CO)C5)nc32)CC1 | cell-free assay | 1 µM | remaining signal | 85% |
| C#Cc1cc(-c2cc(Nc3nc(N[C@@H](C)c4ccc(F)cn4)ncc3Cl)n[nH]2)ccc1C=O | enzyme activity, inhibitor | 0.2 µM | inhibition | 70.2% |
| Cc1cc(O)c(-c2ccc([C@@H](C)CN(C)C)cc2)c2c1[nH]c(=O)c1sccc12 | enzyme activity, inhibitor | 0.1 µM | inhibition | -3.68% |
| CC#CC(=O)N1CCC[C@H]1c1nc(-c2ccc(C(=O)Nc3ccccn3)cc2)c2c(N)nccn12 | enzyme activity, inhibitor | 1 µM | inhibition | 8% |
| COc1ccc2oc(-c3ccc4nc(N)oc4c3)c/c(=N\c3ccccc3NC(=O)CCN)c2c1 | binding | 1 µM | remaining binding | 108% |
